According to ChEMBL document CHEMBL3632511, “Oxopyrido[2,3-d]pyrimidines as Covalent L858R/T790M Mutant Selective Epidermal Growth Factor Receptor (EGFR) Inhibitors” (ACS Med Chem Lett, 2015):
Blank lines part the entries; values can stand above or below the molecule they belong to. The source made the active and inactive calls. The calls are words filed in the database; no cut-off is given here.

Experiments:
NCI-H1975 [1] = assay: Cytotoxicity against human NCI-H1975 cells harboring EGFR L858R/T790M double mutant assessed as inhibition of cell proliferation after 72 hrs by CellTiter-Glo assay; format: functional, cell-based; conditions: NCI-H1975, 72 h
[2] = target: T1, Tyrosine-protein kinase BTK (Homo sapiens, UniProt Q06187); assay: Competitive binding affinity to human BTK in presence of immobilized ligand
T1 sequence (Q06187 whole entry): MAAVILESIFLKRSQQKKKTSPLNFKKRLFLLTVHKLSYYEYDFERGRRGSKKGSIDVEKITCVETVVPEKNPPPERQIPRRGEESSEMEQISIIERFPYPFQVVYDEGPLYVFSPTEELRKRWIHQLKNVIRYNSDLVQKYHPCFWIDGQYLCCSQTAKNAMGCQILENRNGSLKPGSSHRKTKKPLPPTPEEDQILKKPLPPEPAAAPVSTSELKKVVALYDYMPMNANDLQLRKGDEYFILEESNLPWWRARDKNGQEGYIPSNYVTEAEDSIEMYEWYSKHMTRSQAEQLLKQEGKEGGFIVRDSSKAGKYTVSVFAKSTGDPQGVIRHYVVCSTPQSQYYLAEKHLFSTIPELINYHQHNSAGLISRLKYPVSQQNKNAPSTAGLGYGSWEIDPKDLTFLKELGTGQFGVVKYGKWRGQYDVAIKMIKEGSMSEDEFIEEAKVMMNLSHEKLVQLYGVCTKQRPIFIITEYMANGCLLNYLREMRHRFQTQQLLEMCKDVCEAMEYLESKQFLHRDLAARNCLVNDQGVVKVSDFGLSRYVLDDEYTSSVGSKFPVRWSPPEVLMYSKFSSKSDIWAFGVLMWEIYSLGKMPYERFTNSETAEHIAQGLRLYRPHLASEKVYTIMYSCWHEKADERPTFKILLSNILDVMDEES

[3] = Selectivity ratio of IC50 for wild type EGFR phosphorylation in human A431 cells to IC50 for EGFR L858R/T790M double mutant phosphorylation in human NCI-H1975 cells; format: ADME, cell-based
[4] = AUC (0 to t) in athymic nude mouse xenografted with human NCI-H1975 cells at 30 mg/kg, po qd administered for 2 weeks started on day 6 post tumor implantation; format: ADME, organism-based; conditions: in vivo
[5] = target: Tyrosine-protein kinase JAK3 (Homo sapiens, UniProt P52333); assay: Competitive binding affinity to human JAK3 in presence of immobilized ligand
[6] = AUC (0 to infinity) in athymic nude mouse xenografted with human NCI-H1975 cells at 30 mg/kg, po; format: ADME, organism-based; design: dose 30 mg/kg, route oral, time infinity; conditions: in vivo
Mus musculus [7] = assay: In vivo inhibition of EGFR L858R/T790M double mutant phosphorylation in human NCI-H1975 cells xenografted in athymic nude mouse at 30 mg/kg, po measured at 4 hrs by mesoscale multiplex assay relative to control; format: functional
Procedure, shortened: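 Female athymic nude mice carried matrigel plugs holding 5 x 10⁶ H1975 cells, n = 3 per group. Control or compound given at 30 mg/kg po. Plugs and plasma taken 4 h after dosing. p-EGFR in plug measured by quantitative MSD assay, given as % p-EGFR/PRAS40 vs control.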

Rattus norvegicus [8] = organism: Rattus norvegicus; assay: Hepatobiliary toxicity in Sprague-Dawley rat measured for 4 days; format: organism-based; conditions: in vivo, 96 h
[9] = (§1) Clearance in Sprague-Dawley rat at 1 mg/kg, iv; format: ADME, organism-based; conditions: Sprague-Dawley, in vivo
Procedure, shortened: (§2)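 Male Sprague Dawley rats, 3 animals per route; mean values. IV dose 1 mg/kg as a DMSO solution. Oral dose 10 mg/kg, in one of three vehicles by compound: 1% Pluronic F68/2% HPMC/15% HPBCD/82% water–methanesulfonic acid pH 4.5; 20% HPBCD/80% water–methanesulfonic acid pH 4.0; or 1% Pluronic F68/2% HPMC/97% water–methanesulfonic acid pH 4.0.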

NCI-H1975 [10] = assay: Antitumor activity against human NCI-H1975 cells xenografted in athymic nude mouse assessed as tumor growth inhibition at 30 mg/kg, po qd administered for 2 weeks started on day 6 post tumor implantation measured on day 19 relative to control; format: functional
[11] = target: Receptor tyrosine-protein kinase erbB-4 (Homo sapiens, UniProt Q15303); assay: Competitive binding affinity to human ERBB4 in presence of immobilized ligand
rat MDR1 (P-gp) [12] = assay: Permeability across pig LLC-PK1 cells transfected with rat MDR1 gene; format: ADME, cell-based, Sus scrofa; conditions: read-out: permeability
[13] = target: Tyrosine-protein kinase JAK1 (Homo sapiens, UniProt P23458); assay: Competitive binding affinity to human JAK1 JH2 domain pseudokinase in presence of immobilized ligand
[14] = target: Epidermal growth factor receptor (Homo sapiens, UniProt P00533, T790M); assay: Competitive binding affinity to human EGFR T790M mutant in presence of immobilized ligand; format: protein assay
[15] = target: Receptor tyrosine-protein kinase erbB-2 (Homo sapiens, UniProt P04626); assay: Competitive binding affinity to human ERBB2 in presence of immobilized ligand
[16] = Fraction unbound in rat plasma at 5 uM by rapid equilibrium dialysis method; format: ADME, cell-free
[17] = Fraction unbound in mouse plasma at 5 uM by rapid equilibrium dialysis method; format: ADME, cell-free
[18] = target: Cyclin-G-associated kinase (Homo sapiens, UniProt O14976); assay: Competitive binding affinity to human GAK in presence of immobilized ligand
[19] = target: Tyrosine-protein kinase TXK (Homo sapiens, UniProt P42681); assay: Competitive binding affinity to human TXK in presence of immobilized ligand
[20] = target: T1, Tyrosine-protein kinase BTK; assay: Competitive binding affinity to human BTK at 1 uM in presence of immobilized ligand relative to control
Procedure, shortened: (§3)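 Kinase selectivity by competitive binding in the ScanMAX KINOMEscan panel of […] protein and lipid kinases. Compound tested at 1 μM; binding expressed as percentage of control (POC).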

[21] = target: Epidermal growth factor receptor (Homo sapiens, UniProt P00533, 746-750DEL); assay: Inhibition of EGFR 746 to 750 deletion mutant phosphorylation in human HCC827 cells after 60 mins by mesoscale multiplex assay; format: cell-based
Sequence of Epidermal growth factor receptor (Homo sapiens, UniProt P00533, 746-750DEL) (P00533 whole entry, looked up, stated change not applied): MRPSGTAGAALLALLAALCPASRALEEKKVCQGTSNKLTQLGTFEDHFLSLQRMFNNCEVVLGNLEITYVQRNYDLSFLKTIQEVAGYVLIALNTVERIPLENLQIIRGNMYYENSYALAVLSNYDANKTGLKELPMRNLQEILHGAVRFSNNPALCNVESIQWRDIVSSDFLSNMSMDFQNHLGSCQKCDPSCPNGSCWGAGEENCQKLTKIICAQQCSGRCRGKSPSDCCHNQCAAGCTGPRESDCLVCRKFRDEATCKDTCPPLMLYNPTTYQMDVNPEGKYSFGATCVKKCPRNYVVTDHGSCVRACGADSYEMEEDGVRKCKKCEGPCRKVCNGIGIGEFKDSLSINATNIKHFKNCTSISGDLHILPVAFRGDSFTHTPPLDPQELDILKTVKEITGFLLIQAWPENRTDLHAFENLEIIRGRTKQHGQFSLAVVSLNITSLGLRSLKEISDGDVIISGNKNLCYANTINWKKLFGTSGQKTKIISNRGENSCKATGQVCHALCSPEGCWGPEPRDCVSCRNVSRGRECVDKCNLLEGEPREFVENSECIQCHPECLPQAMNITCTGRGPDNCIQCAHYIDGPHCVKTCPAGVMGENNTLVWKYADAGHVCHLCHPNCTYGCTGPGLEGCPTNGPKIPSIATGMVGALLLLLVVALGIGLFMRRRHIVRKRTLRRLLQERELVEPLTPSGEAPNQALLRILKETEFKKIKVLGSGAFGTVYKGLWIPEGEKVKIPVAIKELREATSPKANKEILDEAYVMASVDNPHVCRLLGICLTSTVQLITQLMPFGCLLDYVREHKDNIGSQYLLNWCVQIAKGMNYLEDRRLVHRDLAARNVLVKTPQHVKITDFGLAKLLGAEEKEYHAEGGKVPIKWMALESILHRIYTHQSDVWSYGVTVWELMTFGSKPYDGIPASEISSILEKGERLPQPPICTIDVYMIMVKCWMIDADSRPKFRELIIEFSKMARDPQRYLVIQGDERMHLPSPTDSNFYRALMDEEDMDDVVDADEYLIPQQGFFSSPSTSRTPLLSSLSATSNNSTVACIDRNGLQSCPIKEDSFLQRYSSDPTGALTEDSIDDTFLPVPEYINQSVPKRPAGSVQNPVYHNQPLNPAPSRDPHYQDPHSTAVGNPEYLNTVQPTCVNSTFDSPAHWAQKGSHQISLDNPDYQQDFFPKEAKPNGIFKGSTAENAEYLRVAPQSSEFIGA

A-431 = assay: Cytotoxicity against human A431 cells expressing wild-type EGFR assessed as inhibition of cell proliferation after 72 hrs by CellTiter-Glo assay; format: cell-based; conditions: A-431, 72 h
[22] = target: T2, Epidermal growth factor receptor (Homo sapiens, UniProt P00533); assay: Competitive binding affinity to human wild type EGFR in presence of immobilized ligand
T2 sequence (P00533 whole entry): as the sequence (P00533 whole entry, looked up, stated change not applied) above

[23] = (§4) AUC (0 to infinity) in Sprague-Dawley rat at 10 mg/kg, po; format: ADME, organism-based; design: dose 10 mg/kg, route oral, time infinity; conditions: Sprague-Dawley, in vivo; procedure, shortened: as §2
[24] = (§5) Oral bioavailability in Sprague-Dawley rat at 10 mg/kg; format: ADME, organism-based; conditions: Sprague-Dawley, in vivo; procedure, shortened: as §2
human MDR1 (P-gp) [25] = assay: Permeability across pig LLC-PK1 cells transfected with human MDR1 gene; format: ADME, cell-based, Sus scrofa; conditions: read-out: permeability
[26] = target: Dual specificity protein kinase TTK (Homo sapiens) (UniProt P33981); assay: Competitive binding affinity to human TTK at 1 uM in presence of immobilized ligand relative to control; procedure, shortened: as §3
Sequence of Dual specificity protein kinase TTK (Homo sapiens) (P33981 whole entry): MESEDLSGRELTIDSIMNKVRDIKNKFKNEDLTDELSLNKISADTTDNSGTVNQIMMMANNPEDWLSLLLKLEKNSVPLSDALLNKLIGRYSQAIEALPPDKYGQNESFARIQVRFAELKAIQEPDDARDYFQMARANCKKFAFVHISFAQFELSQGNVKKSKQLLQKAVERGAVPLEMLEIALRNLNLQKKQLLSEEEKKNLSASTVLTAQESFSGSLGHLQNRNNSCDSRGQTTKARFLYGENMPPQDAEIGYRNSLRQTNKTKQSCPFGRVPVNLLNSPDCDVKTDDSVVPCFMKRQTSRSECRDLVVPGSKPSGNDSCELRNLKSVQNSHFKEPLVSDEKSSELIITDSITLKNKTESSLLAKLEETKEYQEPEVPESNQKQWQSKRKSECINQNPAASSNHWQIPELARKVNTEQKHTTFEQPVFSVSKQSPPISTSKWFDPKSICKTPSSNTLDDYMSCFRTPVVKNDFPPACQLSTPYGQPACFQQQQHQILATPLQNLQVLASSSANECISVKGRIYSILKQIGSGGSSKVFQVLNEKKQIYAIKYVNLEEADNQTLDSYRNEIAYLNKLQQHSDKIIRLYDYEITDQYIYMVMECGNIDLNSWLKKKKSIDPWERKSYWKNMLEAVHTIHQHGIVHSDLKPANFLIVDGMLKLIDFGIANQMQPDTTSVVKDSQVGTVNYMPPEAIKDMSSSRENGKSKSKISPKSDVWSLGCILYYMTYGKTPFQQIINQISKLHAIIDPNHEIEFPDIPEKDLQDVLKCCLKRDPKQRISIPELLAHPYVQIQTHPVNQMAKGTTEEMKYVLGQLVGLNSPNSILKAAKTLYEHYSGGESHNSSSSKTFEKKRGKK

[27] = Fraction unbound in human plasma at 5 uM by rapid equilibrium dialysis method; format: ADME, cell-free
[28] = target: Tyrosine-protein kinase ITK/TSK (Homo sapiens, UniProt Q08881); assay: Competitive binding affinity to human ITK in presence of immobilized ligand
[29] = target: Tyrosine-protein kinase Blk (Homo sapiens, UniProt P51451); assay: Competitive binding affinity to human BLK in presence of immobilized ligand
human MDR1 (P-gp) [30] = assay: Efflux ratio of permeability across pig LLC-PK1 cells transfected with human MDR1 gene; format: ADME, cell-based, Sus scrofa
[31] = Fraction unbound in dog plasma at 5 uM by rapid equilibrium dialysis method; format: ADME, cell-free, Canis lupus familiaris
Mus musculus [32] = assay: Toxicity in athymic nude mouse xenografted with human NCI-H1975 cells assessed as change in body weight at 30 mg/kg, po qd administered for 2 weeks started on day 6 post tumor implantation; format: organism-based; conditions: in vivo, 336 h
[33] = Volume of distribution at steady state in Sprague-Dawley rat at 1 mg/kg, iv; format: ADME, organism-based; conditions: in vivo, read-out: Vdss; procedure, shortened: as §2
[34] = Cmax in athymic nude mouse xenografted with human NCI-H1975 cells at 30 mg/kg, po measured at 2 hrs; format: ADME, organism-based; design: dose 30 mg/kg, route oral; conditions: in vivo
Procedure, shortened: (§6)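 Time-course PD in mice carrying matrigel plugs of H1975 cells after a single oral dose of 30 mg/kg. Tumor cell plugs and plasma harvested at 2, 4, 8, 12 and 24 h post dose. Plug p-EGFR measured, and plasma drug concentration taken for Cmax.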

[35] = Selectivity ratio of IC50 for wild type EGFR phosphorylation in human A431 cells to IC50 for EGFR 746 to 750 deletion mutant phosphorylation in human HCC827 cells; format: ADME, cell-based
Mus musculus [36] = assay: In vivo inhibition of EGFR L858R/T790M double mutant phosphorylation in human NCI-H1975 cells xenografted in athymic nude mouse at 30 mg/kg, po measured at >12 hrs by mesoscale multiplex assay relative to control; format: functional; procedure, shortened: as §6
[37] = target: T2, Epidermal growth factor receptor; assay: Inhibition of wild type EGFR phosphorylation in human A431 cells after 60 mins by mesoscale multiplex assay; format: cell-based, A-431
rat MDR1 (P-gp) [38] = assay: Efflux ratio of permeability across pig LLC-PK1 cells transfected with rat MDR1 gene; format: ADME, cell-based, Sus scrofa
[39] = Half life in Sprague-Dawley rat at 1 mg/kg, iv; format: ADME, organism-based; conditions: in vivo; procedure, shortened: as §2
[40] = Cytotoxicity against human HCC827 cells harboring EGFR 746 to 750 deletion mutant assessed as inhibition of cell proliferation after 72 hrs by CellTiter-Glo assay; format: functional, cell-based; conditions: HCC827, 72 h
[41] = target: Dual specificity protein kinase TTK (Homo sapiens, UniProt P33981); assay: Competitive binding affinity to human TTK in presence of immobilized ligand
[42] = target: Epidermal growth factor receptor (Homo sapiens, UniProt P00533, L858R/T790M); assay: Inhibition of EGFR L858R/T790M double mutant phosphorylation in human NCI-H1975 cells after 60 mins by mesoscale multiplex assay; format: cell-based
Sequence of Epidermal growth factor receptor (Homo sapiens, UniProt P00533, L858R/T790M) (P00533 25-1210 T790M/L858R limits assumed): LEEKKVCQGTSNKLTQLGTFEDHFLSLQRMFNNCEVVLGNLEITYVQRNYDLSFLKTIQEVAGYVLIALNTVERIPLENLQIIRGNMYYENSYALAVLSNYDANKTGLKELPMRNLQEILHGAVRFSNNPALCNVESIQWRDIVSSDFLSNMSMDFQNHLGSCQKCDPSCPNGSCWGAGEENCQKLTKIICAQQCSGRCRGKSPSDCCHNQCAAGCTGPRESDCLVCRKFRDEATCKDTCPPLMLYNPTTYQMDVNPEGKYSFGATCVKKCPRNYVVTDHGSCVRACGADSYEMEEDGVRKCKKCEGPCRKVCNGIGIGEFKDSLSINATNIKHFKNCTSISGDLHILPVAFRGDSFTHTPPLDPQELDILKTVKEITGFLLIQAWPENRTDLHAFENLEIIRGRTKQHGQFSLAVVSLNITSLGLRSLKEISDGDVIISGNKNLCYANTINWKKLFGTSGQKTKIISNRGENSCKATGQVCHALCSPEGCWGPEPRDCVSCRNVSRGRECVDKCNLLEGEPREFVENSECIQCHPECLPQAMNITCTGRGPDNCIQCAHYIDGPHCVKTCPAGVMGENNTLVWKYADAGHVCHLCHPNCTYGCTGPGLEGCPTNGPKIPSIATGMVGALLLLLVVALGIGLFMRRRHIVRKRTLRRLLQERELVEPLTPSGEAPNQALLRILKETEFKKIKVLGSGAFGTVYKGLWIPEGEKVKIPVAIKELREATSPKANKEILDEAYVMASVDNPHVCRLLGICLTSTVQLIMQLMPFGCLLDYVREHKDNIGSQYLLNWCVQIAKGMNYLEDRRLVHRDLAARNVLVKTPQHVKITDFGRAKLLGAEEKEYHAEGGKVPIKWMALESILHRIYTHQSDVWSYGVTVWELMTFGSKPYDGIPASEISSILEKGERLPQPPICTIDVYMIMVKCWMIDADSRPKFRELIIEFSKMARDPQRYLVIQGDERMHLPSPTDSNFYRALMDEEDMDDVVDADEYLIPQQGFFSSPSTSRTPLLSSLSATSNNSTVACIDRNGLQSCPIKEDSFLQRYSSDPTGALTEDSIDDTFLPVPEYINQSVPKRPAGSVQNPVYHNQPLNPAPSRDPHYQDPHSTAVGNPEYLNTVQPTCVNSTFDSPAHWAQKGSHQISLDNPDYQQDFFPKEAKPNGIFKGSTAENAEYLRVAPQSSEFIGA

Rattus norvegicus [43] = assay: as §1; format: ADME, organism-based; conditions: in vivo; procedure, shortened: as §2
Rattus norvegicus [44] = assay: as §4; format: ADME, organism-based; design: dose 10 mg/kg, route oral, time infinity; conditions: in vivo; procedure, shortened: as §2
Rattus norvegicus [45] = assay: as §5; format: ADME, organism-based; conditions: in vivo; procedure, shortened: as §2

SMILES: C=CC(=O)Nc1cccc(-n2c(=O)cc(C)c3cnc(Nc4ccc(N5CCOCC5)cc4OC)nc32)c1
- IC50 (NCI-H1975 [1]): > 10000 nM

- Kd [2]: 290 nM
- AUC(0-t) at 336 h [4]: 0.56 µM·h
- Kd [5]: 30 nM
- AUC(0-inf) [6]: 0.33 µM·h
- clearance [9]: 150 mL/min/kg
- Kd [11]: 130 nM
- Papp (rat MDR1 (P-gp) [12]): 10 ×10⁻⁶ cm/s
- Kd [13]: 2800 nM
- Kd [14]: 0.96 nM
- Kd [15]: 220 nM
- fraction unbound at 5 µM [16]: 0.27
- fraction unbound at 5 µM [17]: 0.25
- Kd [18]: 430 nM
- Kd [19]: 410 nM
- Activity [20]: 17%
- IC50 [21]: 9 nM
- Kd [22]: 220 nM
- AUC(0-inf) [23]: 0.66 µM·h
- bioavailability [24]: 10%
- Papp (human MDR1 (P-gp) [25]): 10 ×10⁻⁶ cm/s
- Activity [26]: 4%
- fraction unbound at 5 µM [27]: 0.54
- Kd [28]: 140 nM
- Kd [29]: 320 nM
- efflux ratio (human MDR1 (P-gp) [30]): > 37
- fraction unbound at 5 µM [31]: 0.46
- Vd [33]: 22 L/kg
- Cmax [34]: 100 nM
- IC50 [37]: 1050 nM
- efflux ratio (rat MDR1 (P-gp) [38]): > 37
- half-life [39]: 4.5 h
- Kd [41]: 81 nM
SMILES: C=CC(=O)Nc1cccc(-n2c(=O)cc(C)c3cnc(Nc4ccc(OCCN(C)C)cc4OC)nc32)c1
- Ratio IC50 [3]: > 100
- inhibition in vivo at 30 mg/kg (Mus musculus [7]): 90%
- Activity (Rattus norvegicus [8]): Non-toxic
- inhibition in vivo at 30 mg/kg (NCI-H1975 [10]; read-out: TGI): 90%
- IC50 (NCI-H1975 [1]): 4 nM
- IC50 (A-431): 2400 nM
- Activity (Mus musculus [32]): Non-toxic
- Ratio IC50 [35]: > 100
- inhibition in vivo at 30 mg/kg (Mus musculus [36]): > 50%
- IC50 [40]: 28 nM

- clearance [9]: 148 mL/min/kg
- IC50 [21]: 3 nM
- AUC(0-inf) [23]: 0.18 µM·h
- bioavailability [24]: 6.6%
- IC50 [42]: 3 nM
- Vd [33]: 19 L/kg
- IC50 [37]: 50 nM
- half-life [39]: 1.4 h
SMILES: C=CC(=O)Nc1cccc(-n2c(=O)ccc3cnc(Nc4ccc(N5CCN(C)CC5)cc4OC)nc32)c1
- Ratio IC50 [3]: 17
- IC50 (NCI-H1975 [1]): 8 nM
- IC50 (A-431): 5230 nM
- Ratio IC50 [35]: 17
- IC50 [40]: 4 nM

SMILES: C=CC(=O)Nc1cccc(-n2c(=O)cc(C)c3cnc(Nc4ccc(N5CCN(C(C)=O)CC5)cc4OC)nc32)c1
- IC50 (NCI-H1975 [1]): 30 nM
- IC50 (A-431): > 5000 nM
- IC50 [40]: 58 nM

SMILES: C=CC(=O)Nc1cccc(-n2c(=O)cc(C)c3cnc(Nc4ccc(N5CCNCC5)cc4OC)nc32)c1
- IC50 (NCI-H1975 [1]): 68 nM
- IC50 (A-431): > 1000 nM
- IC50 [40]: 211 nM

SMILES: C=CC(=O)Nc1cccc(-n2c(=O)c(OC)cc3cnc(Nc4ccc(N5CCN(C)CC5)cc4OC)nc32)c1
- IC50 (NCI-H1975 [1]): 273 nM
- IC50 (A-431): 201 nM
- IC50 [40]: 61 nM

- CL (Rattus norvegicus [43]): 128 mL/min/kg
- IC50 [21]: 12 nM
- AUC (Rattus norvegicus [44]): 0.16 µM·h
- F (Rattus norvegicus [45]): 21%
- IC50 [42]: 6 nM
- Vd [33]: 20 L/kg
- IC50 [37]: 521 nM
- half-life [39]: 2.6 h
SMILES: C=CC(=O)Nc1cccc(-n2c(=O)cc(C)c3cnc(Nc4ccc(N(C)CCN(C)C)cc4OC)nc32)c1
- inhibition in vivo at 30 mg/kg (Mus musculus [7]): 80%
- Activity (Rattus norvegicus [8]): Non-toxic
- TGI (NCI-H1975 [10]): Active
- IC50 (NCI-H1975 [1]): 8 nM
- IC50 (A-431): > 1000 nM
- IC50 [40]: 22 nM
